Columns and labels:
[1] = test system: HEK-293T; assay: Multiplex assay against HEK293T; format: toxicity, cell-based; conditions: human;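 for Population Tubulin-Different-Phenotype (%): share of the cells with healthy nuclei that show this phenotype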
Procedure, shortened: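 Tubulin, mitochondrial-mass and membrane-permeability phenotypes are per cents of healthy-nucleus cells. Cells were gated by CellPathfinder machine learning into Hoechst high-intensity objects or normal cells, normal cells into healthy, pyknosed or fragmented nuclei, and pyknosed cells into mitotic or apoptotic. Before that, live cells stained at seeding with Hoechst33342, BioTracker Green Microtubule Cytoskeleton Dye, MitoTracker Red and Annexin V Alexa Fluor 680 were imaged on a CQ1 microscope at 37°C and 5% CO2 after compound addition.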

[2] = test system: Fibroblast; assay: Incucyte cell viability with human fibroblast; format: toxicity, cell-based; conditions: 10 µM, compound concentration 10 uM; note: filed as whole numbers so only -1 and 0 and 1 occur
[3] = 12 h, 1 µM, compound concentration 1 uM, replicate 1
[4] = 12 h, 1 µM, compound concentration 1 uM, replicate 2
[5] = 12 h, 10 µM, compound concentration 10 uM, replicate 1
[6] = 12 h, 10 µM, compound concentration 10 uM, replicate 2
[7] = 24 h, 1 µM, compound concentration 1 uM, replicate 1
[8] = 24 h, 1 µM, compound concentration 1 uM, replicate 2
[9] = 24 h, 10 µM, compound concentration 10 uM, replicate 1
[10] = 24 h, 10 µM, compound concentration 10 uM, replicate 2
[11] = 48 h, 1 µM, compound concentration 1 uM, replicate 1
[12] = 48 h, 1 µM, compound concentration 1 uM, replicate 2
[13] = 48 h, 10 µM, compound concentration 10 uM, replicate 1
[14] = 48 h, 10 µM, compound concentration 10 uM, replicate 2

CCCCCNC(=N)N/N=C/c1c[nH]c2ccc(OC)cc12.O=C(O)/C=C\C(=O)O [TEGASEROD MALEATE]
Population Apoptotic (%) [1, 3]: 45% | Population Fragmented Nuclei (%) [1, 3]: 20% | Population Healthy Nuclei (%) [1, 3]: 42% | Population Hoechst High Intensity Objects (%) [1, 3]: 16% | Population Membrane Permeable-Phenotype (%) [1, 3]: 4% | Population Mitochondria Different-Phenotype (%) [1, 3]: 88% | Population Mitotic Cells (%) [1, 3]: 54% | Population Normal (%) [1, 3]: 83% | Population Pyknosed Nuclei (%) [1, 3]: 36% | Population Tubulin-Different-Phenotype (%) [1, 3]: 52% | Total Cell Count [1, 3]: 192 | Population Apoptotic (%) [1, 4]: 24% | Population Fragmented Nuclei (%) [1, 4]: 4% | Population Healthy Nuclei (%) [1, 4]: 35% | Population Hoechst High Intensity Objects (%) [1, 4]: 1% | Population Membrane Permeable-Phenotype (%) [1, 4]: 9% | Population Mitochondria Different-Phenotype (%) [1, 4]: 50% | Population Mitotic Cells (%) [1, 4]: 75% | Population Normal (%) [1, 4]: 98% | Population Pyknosed Nuclei (%) [1, 4]: 59% | Population Tubulin-Different-Phenotype (%) [1, 4]: 48% | Total Cell Count [1, 4]: 204 | Population Apoptotic (%) [1, 5]: 51% | Population Fragmented Nuclei (%) [1, 5]: 27% | Population Healthy Nuclei (%) [1, 5]: 0% | Population Hoechst High Intensity Objects (%) [1, 5]: 27% | Population Membrane Permeable-Phenotype (%) [1, 5]: 0% | Population Mitochondria Different-Phenotype (%) [1, 5]: 0% | Population Mitotic Cells (%) [1, 5]: 48% | Population Normal (%) [1, 5]: 72% | Population Pyknosed Nuclei (%) [1, 5]: 72% | Population Tubulin-Different-Phenotype (%) [1, 5]: 0% | Total Cell Count [1, 5]: 295 | Population Apoptotic (%) [1, 6]: 96% | Population Fragmented Nuclei (%) [1, 6]: 15% | Population Healthy Nuclei (%) [1, 6]: 3% | Population Hoechst High Intensity Objects (%) [1, 6]: 29% | Population Mitotic Cells (%) [1, 6]: 3% | Population Normal (%) [1, 6]: 70% | Population Pyknosed Nuclei (%) [1, 6]: 81% | Population Tubulin-Different-Phenotype (%) [1, 6]: 100% | Total Cell Count [1, 6]: 93 | Population Apoptotic (%) [1, 7]: 46% | Population Fragmented Nuclei (%) [1, 7]: 15% | Population Healthy Nuclei (%) [1, 7]: 60% | Population Hoechst High Intensity Objects (%) [1, 7]: 13% | Population Membrane Permeable-Phenotype (%) [1, 7]: 1% | Population Mitochondria Different-Phenotype (%) [1, 7]: 83% | Population Mitotic Cells (%) [1, 7]: 53% | Population Normal (%) [1, 7]: 86% | Population Pyknosed Nuclei (%) [1, 7]: 23% | Population Tubulin-Different-Phenotype (%) [1, 7]: 46% | Total Cell Count [1, 7]: 196 | Population Apoptotic (%) [1, 8]: 24% | Population Fragmented Nuclei (%) [1, 8]: 4% | Population Healthy Nuclei (%) [1, 8]: 54% | Population Hoechst High Intensity Objects (%) [1, 8]: 3% | Population Membrane Permeable-Phenotype (%) [1, 8]: 7% | Population Mitochondria Different-Phenotype (%) [1, 8]: 46% | Population Mitotic Cells (%) [1, 8]: 75% | Population Normal (%) [1, 8]: 96% | Population Pyknosed Nuclei (%) [1, 8]: 40% | Population Tubulin-Different-Phenotype (%) [1, 8]: 43% | Total Cell Count [1, 8]: 260 | Population Apoptotic (%) [1, 9]: 54% | Population Fragmented Nuclei (%) [1, 9]: 31% | Population Healthy Nuclei (%) [1, 9]: 0% | Population Hoechst High Intensity Objects (%) [1, 9]: 35% | Population Membrane Permeable-Phenotype (%) [1, 9]: 100% | Population Mitochondria Different-Phenotype (%) [1, 9]: 100% | Population Mitotic Cells (%) [1, 9]: 45% | Population Normal (%) [1, 9]: 64% | Population Pyknosed Nuclei (%) [1, 9]: 68% | Population Tubulin-Different-Phenotype (%) [1, 9]: 0% | Total Cell Count [1, 9]: 288 | Population Apoptotic (%) [1, 10]: 97% | Population Fragmented Nuclei (%) [1, 10]: 25% | Population Healthy Nuclei (%) [1, 10]: 27% | Population Hoechst High Intensity Objects (%) [1, 10]: 13% | Population Membrane Permeable-Phenotype (%) [1, 10]: 23% | Population Mitochondria Different-Phenotype (%) [1, 10]: 9% | Population Mitotic Cells (%) [1, 10]: 2% | Population Normal (%) [1, 10]: 86% | Population Pyknosed Nuclei (%) [1, 10]: 46% | Population Tubulin-Different-Phenotype (%) [1, 10]: 85% | Total Cell Count [1, 10]: 89 | Population Fragmented Nuclei (%) [1, 11]: 9% | Population Healthy Nuclei (%) [1, 11]: 77% | Population Hoechst High Intensity Objects (%) [1, 11]: 8% | Population Membrane Permeable-Phenotype (%) [1, 11]: 0% | Population Mitochondria Different-Phenotype (%) [1, 11]: 38% | Population Normal (%) [1, 11]: 91% | Population Pyknosed Nuclei (%) [1, 11]: 12% | Population Tubulin-Different-Phenotype (%) [1, 11]: 30% | Total Cell Count [1, 11]: 290 | Population Apoptotic (%) [1, 12]: 33% | Population Fragmented Nuclei (%) [1, 12]: 7% | Population Healthy Nuclei (%) [1, 12]: 78% | Population Hoechst High Intensity Objects (%) [1, 12]: 4% | Population Membrane Permeable-Phenotype (%) [1, 12]: 5% | Population Mitochondria Different-Phenotype (%) [1, 12]: 21% | Population Mitotic Cells (%) [1, 12]: 66% | Population Normal (%) [1, 12]: 95% | Population Pyknosed Nuclei (%) [1, 12]: 14% | Population Tubulin-Different-Phenotype (%) [1, 12]: 42% | Total Cell Count [1, 12]: 411 | Population Apoptotic (%) [1, 13]: 58% | Population Fragmented Nuclei (%) [1, 13]: 36% | Population Healthy Nuclei (%) [1, 13]: 0% | Population Hoechst High Intensity Objects (%) [1, 13]: 31% | Population Membrane Permeable-Phenotype (%) [1, 13]: 0% | Population Mitochondria Different-Phenotype (%) [1, 13]: 0% | Population Mitotic Cells (%) [1, 13]: 41% | Population Normal (%) [1, 13]: 68% | Population Pyknosed Nuclei (%) [1, 13]: 63% | Population Tubulin-Different-Phenotype (%) [1, 13]: 0% | Total Cell Count [1, 13]: 277 | Population Apoptotic (%) [1, 14]: 100% | Population Fragmented Nuclei (%) [1, 14]: 32% | Population Healthy Nuclei (%) [1, 14]: 47% | Population Hoechst High Intensity Objects (%) [1, 14]: 6% | Population Membrane Permeable-Phenotype (%) [1, 14]: 17% | Population Mitochondria Different-Phenotype (%) [1, 14]: 28% | Population Mitotic Cells (%) [1, 14]: 0% | Population Normal (%) [1, 14]: 93% | Population Pyknosed Nuclei (%) [1, 14]: 20% | Population Tubulin-Different-Phenotype (%) [1, 14]: 65% | Total Cell Count [1, 14]: 79 | Growth Rate ([2]; 6 h, replicate number 1, timepoint 6 hours): 0 | Growth Rate ([2]; 12 h, replicate number 1, timepoint 12 hours): 0 | Growth Rate ([2]; 18 h, replicate number 1, timepoint 18 hours): 0 | Growth Rate ([2]; 24 h, replicate number 1, timepoint 24 hours): 0

— ChEMBL document CHEMBL4689842, “EUbOPEN Chemogenomics Library wave 1” (2021)
